Laboratory results from ChEMBL document CHEMBL1145787, “Synthesis and structure-activity relationship of N-substituted 4-arylsulfonylpiperidine-4-hydroxamic acids as novel, orally active matrix metalloproteinase inhibitors for the treatment of osteoarthritis” (J Med Chem, 2003).

What was measured:
Neutrophil collagenase = Neutrophil collagenase (Homo sapiens, UniProt P22894); assay: Inhibition of Matrix metalloprotease-8
Outline: (§1)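 Each inhibitor concentration was tested in triplicate. IC50 came from a four-parameter logistic fit of data within a single experiment and is reported as the mean of the triplicate values.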

[1] = Apparent elimination half life of compound was determined in monkey at 25 mg/kg orally; assay type: ADME, organism-based; set-up: dose 25 mg/kg, route oral; conditions: simiiformes, in vivo, po
Outline: (§2)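 Single-dose PK in Sprague–Dawley rats, New Zealand rabbits, Beagle dogs and cynomolgus monkeys. Dosing was 25 mg/kg oral or 5 mg/kg iv. Plasma concentration–time profiles gave the apparent elimination half-life (T1/2) and the area under the concentration–time curve (AUC). Parameters are reported as means.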

[2] = In vivo inhibition of Matrix metalloprotease enzyme by Sponge-wrapped cartilage assay, compared to activity of RS-130830 (inactive) at 5 mg/kg. po. qd; assay type: functional
[3] = In vivo inhibition of Matrix metalloprotease enzyme by Sponge-wrapped cartilage assay, compared to activity of RS-130830 (20+/-2) at 5 mg/kg. po. bid; assay type: functional
[4] = Peak concentration of compound at Time = 0 was determined in dog at 5 mg/kg intravenously admn.; assay type: ADME, organism-based, Canis lupus familiaris; set-up: dose 5 mg/kg, route intravenous; conditions: in vivo, iv
Outline: (§3)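 Single iv dose of 5 mg/kg in Sprague–Dawley rats, New Zealand rabbits, Beagle dogs and Cynomolgus monkeys. Mean plasma pharmacokinetics: C0 is the concentration at T=0, Vdss the volume of distribution at steady state, and CLT the total clearance.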

[5] = Area under concentration-time curve of compound was determined in dog at 25 mg/kg orally; assay type: ADME, organism-based, Canis lupus familiaris; set-up: dose 25 mg/kg, route oral; conditions: in vivo, po; outline: as §2
[6] = molecular target: 72 kDa type IV collagenase (Homo sapiens, UniProt P08253); assay: Inhibition of Matrix metalloprotease-2; outline: as §1
Oryctolagus cuniculus = assay: Effect of compound on cartilage in surgically induced osteoarthritis (OA) model in rabbit at 25 mg/kg, value are relative to activity of RS-130830 (7.9+/-1.5) at 25 mg/kg; assay type: ADME, organism-based, Cartilage tissue; conditions: in vivo
Outline: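 Rabbits had anterior cruciate ligament transection plus meniscectomy in one knee, with sham surgery on the contralateral knee. From day 10 after surgery, groups of 12 were dosed once daily by oral gavage with vehicle, test compound or the RS-130830 reference for 4 weeks. Knee joints were then collected and scored for gross pathological changes by blinded investigators.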

[7] = Apparent elimination half life of compound was determined in rabbit at 25 mg/kg orally; assay type: ADME, organism-based, Oryctolagus cuniculus; set-up: dose 25 mg/kg, route oral; conditions: in vivo, po; outline: as §2
[8] = Total clearance of compound was determined in monkey at 5 mg/kg intravenously admn.; assay type: ADME, organism-based; set-up: dose 5 mg/kg, route intravenous; conditions: simiiformes, in vivo, iv, read-out: CLT; outline: as §3
[9] = Maximum plasma concentration of compound was determined in dog at 25 mg/kg orally; assay type: ADME, organism-based, Canis lupus familiaris; set-up: dose 25 mg/kg, route oral; conditions: po
Outline: (§4)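 Single oral dose of 25 mg/kg in Sprague–Dawley rats, New Zealand rabbits, Beagle dogs and Cynomolgus monkeys. Mean plasma pharmacokinetics; Cmax is the maximum plasma concentration and Tmax is the time of peak concentration.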

[10] = Apparent elimination half life of compound was determined in rat at 25 mg/kg orally; assay type: ADME, organism-based; set-up: dose 25 mg/kg, route oral; conditions: in vivo, po; outline: as §2
[11] = Total clearance of compound was determined in rat at 5 mg/kg intravenously admn.; assay type: ADME, organism-based; set-up: dose 5 mg/kg, route intravenous; conditions: in vivo, iv, read-out: CLT; outline: as §3
[12] = Oral bioavailability of compound was determined in dog at 25 mg/kg orally; assay type: ADME, organism-based, Canis lupus familiaris; conditions: in vivo, read-out: Bioavailabiility
[13] = Area under concentration-time curve of compound was determined in rat at 5 mg/kg intravenously admn.; assay type: ADME, organism-based; set-up: dose 5 mg/kg, route intravenous; conditions: in vivo, iv, read-out: AUC 0; outline: as §2
[14] = Time of peak concentration of compound was determined in rabbit at 25 mg/kg orally; assay type: ADME, organism-based, Oryctolagus cuniculus; set-up: dose 25 mg/kg, route oral; conditions: in vivo, po; outline: as §4
[15] = Area under concentration-time curve of compound was determined in rabbit at 25 mg/kg orally; assay type: ADME, organism-based, Oryctolagus cuniculus; set-up: dose 25 mg/kg, route oral; conditions: in vivo, po; outline: as §2
[16] = Apparent elimination half life of compound was determined in dog at 25 mg/kg orally; assay type: ADME, organism-based, Canis lupus familiaris; set-up: dose 25 mg/kg, route oral; conditions: in vivo, po; outline: as §2
Collagenase 3 = Collagenase 3 (Homo sapiens, UniProt P45452)
[17] = Volume of distribution at steady state of compound was determined in monkey at 5 mg/kg intravenously admn.; assay type: ADME, organism-based; set-up: dose 5 mg/kg, route intravenous; conditions: simiiformes, in vivo, iv, read-out: Vdss; outline: as §3
[18] = Time of peak concentration of compound was determined in monkey at 25 mg/kg orally; assay type: ADME, organism-based; set-up: dose 25 mg/kg, route oral; conditions: simiiformes, in vivo, po; outline: as §4
[19] = Area under concentration-time curve of compound was determined in rabbit at 5 mg/kg intravenously admn.; assay type: ADME, organism-based, Oryctolagus cuniculus; set-up: dose 5 mg/kg, route intravenous; conditions: in vivo, iv, read-out: AUC 0; outline: as §2
[20] = Total clearance of compound was determined in rabbit at 5 mg/kg intravenously admn.; assay type: ADME, organism-based, Oryctolagus cuniculus; set-up: dose 5 mg/kg, route intravenous; conditions: in vivo, iv, read-out: CLT; outline: as §3
[21] = Area under concentration-time curve of compound was determined in rat at 25 mg/kg orally; assay type: ADME, organism-based; set-up: dose 25 mg/kg, route oral; conditions: in vivo, po; outline: as §2
[22] = Apparent elimination half life of compound was determined in rat at 5 mg/kg intravenously admn.; assay type: ADME, organism-based; set-up: dose 5 mg/kg, route intravenous; conditions: in vivo, iv; outline: as §2
[23] = In vivo inhibitory activity against Matrix metalloprotease enzyme by dialysis implant assay, value is relative to activity of CGS-27023 (48+/-3) at 25 mg/kg. po; assay type: functional

Chain of Neutrophil collagenase (P22894 whole entry): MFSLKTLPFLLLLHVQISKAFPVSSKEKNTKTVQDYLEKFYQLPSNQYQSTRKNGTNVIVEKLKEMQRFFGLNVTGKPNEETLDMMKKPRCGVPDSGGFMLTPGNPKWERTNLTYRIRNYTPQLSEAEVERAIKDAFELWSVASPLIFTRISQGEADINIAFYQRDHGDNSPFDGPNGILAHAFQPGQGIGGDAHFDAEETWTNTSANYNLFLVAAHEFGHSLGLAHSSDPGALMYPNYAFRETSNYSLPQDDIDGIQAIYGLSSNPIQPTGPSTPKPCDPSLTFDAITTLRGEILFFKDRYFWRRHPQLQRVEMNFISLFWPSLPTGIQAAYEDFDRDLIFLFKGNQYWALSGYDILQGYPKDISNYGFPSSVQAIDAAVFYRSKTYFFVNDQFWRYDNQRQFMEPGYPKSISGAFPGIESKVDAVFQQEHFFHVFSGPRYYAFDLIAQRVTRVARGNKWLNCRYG
Chain of 72 kDa type IV collagenase (P08253 whole entry): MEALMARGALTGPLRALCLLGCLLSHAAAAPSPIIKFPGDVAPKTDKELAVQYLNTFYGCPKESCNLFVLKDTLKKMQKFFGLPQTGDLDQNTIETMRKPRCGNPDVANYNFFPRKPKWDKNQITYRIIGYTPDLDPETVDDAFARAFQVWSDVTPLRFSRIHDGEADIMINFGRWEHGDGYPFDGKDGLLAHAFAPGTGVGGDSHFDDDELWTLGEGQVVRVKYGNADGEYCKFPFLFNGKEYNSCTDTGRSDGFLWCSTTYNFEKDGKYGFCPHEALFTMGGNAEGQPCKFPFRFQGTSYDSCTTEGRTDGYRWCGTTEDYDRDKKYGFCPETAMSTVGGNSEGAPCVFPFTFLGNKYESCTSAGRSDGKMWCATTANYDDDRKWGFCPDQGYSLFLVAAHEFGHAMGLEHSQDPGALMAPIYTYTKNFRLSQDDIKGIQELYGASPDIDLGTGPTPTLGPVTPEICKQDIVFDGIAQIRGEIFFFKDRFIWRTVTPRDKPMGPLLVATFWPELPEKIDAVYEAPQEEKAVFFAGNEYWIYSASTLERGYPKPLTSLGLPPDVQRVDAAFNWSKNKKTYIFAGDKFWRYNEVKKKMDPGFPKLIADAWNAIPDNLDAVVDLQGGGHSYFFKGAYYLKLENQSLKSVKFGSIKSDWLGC

IC50 (Neutrophil collagenase): 1 nM
half-life [1]: 20 h
C0 [4]: 82 µg/mL
AUC [5]: 1810 µg·h/mL
IC50 [6]: 1 nM
Average gross pathology scores+/- SE (Oryctolagus cuniculus): 6.8
half-life [7]: 7.14 h
clearance [8]: 0.1 mL/min/kg
Cmax [9]: 96.3 µg/mL
half-life [10]: 10.7 h
clearance [11]: 0.3 mL/min/kg
bioavailability [12]: 47%
AUC [13]: 327 µg·h/mL
Tmax [14]: 10 h
AUC [15]: 363 µg·h/mL
half-life [16]: 17.6 h
IC50 (Collagenase 3): 1 nM
Vd [17]: 0.2 L/kg
Tmax [18]: 5.7 h
AUC [19]: 640 µg·h/mL
clearance [20]: 0.1 mL/min/kg
AUC [21]: 899 µg·h/mL
half-life [22]: 4.4 h
Structure (SMILES): O=C(NO)C1(S(=O)(=O)c2ccc(Oc3ccc(Cl)cc3)cc2)CCN(Cc2ccccc2)CC1
inhibition in vivo at 5 mg/kg [2]: 24%
inhibition in vivo at 5 mg/kg [3]: 53%
inhibition in vivo at 25 mg/kg [23]: 53%
